Hits are enriched below; roughly 2.1% of the tested compounds scored in any of these assays.
Wee1 degr inh: blocks degradation of human Wee1 kinase; P30291; HeLa Luc-Wee1K328M stability, luciferase luminescence; 100% = proteasome inhibitor MG132 effect; reporter increase, % at 5 µM; 220,000 compounds, 1.2% hits; AID 1321;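 active = activation above the mean of all tested compounds plus 3 SD, set per screening run, cut at about 8.8% in these data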;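 also: cells exposed to compound for 20 h before luminescence read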
L929 necroptosis: L929 zVAD cell death inhibition; 220,000 compounds, 0.38% hits; viability rescue, % at 10 µM; AID 1377; L929 zVAD necroptosis rescue, ATP luminescence, 24 h; with zVAD 60 µM;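 active = activation, scaled between plate controls, above about 75%, limit read from the data; inactive = activation under that limit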
TNF necrop inh: inhibitors of TNF-alpha induced necroptosis in Jurkat FADD-/- cells; Jurkat FADD-/- TNF necroptosis rescue, ATP luminescence, 24 h; 0 = TNF only, 100 = no-TNF cells; AID 463075; 220,000 compounds, 0.068% hits; activation (protection from cell death), % at 10 µM;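 active = activation, meaning protection from cell death, of at least 50% relative to plate controls; inactive = activation below 50%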;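 also: necroptosis triggered by 40 ng/mL TNF-alpha added together with compound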
Pf gamet viab: kills late stage P. falciparum gametocytes | P. falciparum stage V gametocytes, ATP luminescence, 24 h | inhibition, % at 10.9 µM | 150,000 compounds, 0.065% hits;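 active = inhibition above the mean plus 3 SD of compounds within the control limits, set per campaign, cut at about 38% in these data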
RBBP9 inhibitor: inhibitors of human serine hydrolase RBBP9; 220,000 compounds, 0.2% hits; inhibition, % at 7.94 µM; O75884; recombinant RBBP9, FP-Rh probe fluorescence polarization;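 active = inhibition above the campaign mean of all tested compounds plus 3 SD, cut at about 14% in these data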
Target sequence (O75884 whole entry, looked up): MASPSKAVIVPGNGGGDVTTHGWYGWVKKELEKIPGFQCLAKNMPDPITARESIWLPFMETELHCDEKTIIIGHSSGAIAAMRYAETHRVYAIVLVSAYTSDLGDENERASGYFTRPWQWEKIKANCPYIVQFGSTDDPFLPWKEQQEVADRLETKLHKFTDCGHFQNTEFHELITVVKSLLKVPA
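Material: RBBP9 protein. Amount: RBBP9 at 2.5 µM in dispensed solution, before mixing. Schedule: 30 min then 45 min, 25 °C. Medium: Tris buffer pH 8.0, NaCl, Pluronic. Measured by: fluorescence polarization. Measure: percent inhibition from mP, scaled between DMSO and no-protein wells. Replication: one well per compound.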
Calpain2 inh: inhibitors of pig calpain II. purified calpain II, fluorogenic peptide substrate, 30 min. inhibition, % at 16 µM. 220,000 compounds, 0.37% hits;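 active = inhibition above about 50%, limit read from the data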
Of the large screens only hits and unclear results are named; the others gave an inactive call.

COc1ccccc1-n1cnc2cc(NC(=O)c3ccco3)ccc21	none
Cc1cccc(N/C(N)=N/c2nc(CSc3ccc(Cl)cc3)cc(=O)[nH]2)c1	Wee1 degr inh 11.1
Cc1cc(Br)ccc1NC(=O)CN1C(=O)C2C3CC(c4ccccc4)C(C3)C2C1=O (stereo not drawn)	none (no result: Pf gamet viab)
O=C(COc1ccccc1F)N/N=C1\CCCc2ccccc21	Wee1 degr inh 11
CN(C)C(=O)C(=O)c1c(-c2ccccc2)cc2ccccn12	Calpain2 inh 54
COc1cc(CNc2ccccc2SC)cc(OC)c1OC	none (no result: Pf gamet viab)
Cc1ccc(NCC(=O)c2ccc([N+](=O)[O-])cc2)cc1	Wee1 degr inh 9.4 (no result: Pf gamet viab)
CCCCCCCCC(=O)NNC(=O)c1c(O)c2ccccc2n(CCC)c1=O	none
CC(C)c1ccccc1NC(=O)COC(=O)c1c2c(nc3ccccc13)CCN(Cc1ccccc1)C2	Wee1 degr inh 9.5
COC(=O)c1cc(NC(=O)c2cc(-c3ccc(C(F)(F)F)cc3)oc2C(F)(F)F)ccc1N1CCOCC1	none
NS(=O)(=O)c1ccc(C(=O)O)cc1	none (no result: Pf gamet viab)
NC(=NC(=O)c1ccc(Cl)cc1)N1N=CCC1c1ccccc1 (stereo not drawn)	none
COc1ccccc1-c1nnc(SCC(=O)NC2CCS(=O)(=O)C2)n1CCc1ccccc1 (stereo not drawn)	none
CCc1ccc(NC(=O)c2noc(C(C)C)c2[N+](=O)[O-])cc1	none
Nc1nc(NC(=O)c2ccccc2)nn1-c1ccccc1	Pf gamet viab 58 (no result: L929 necroptosis)
CC(C)(C)C1CCc2onc(C(=O)NCc3ccc(F)cc3)c2C1 (stereo not drawn)	Calpain2 inh 51.8 (no result: Pf gamet viab)
S=C1NCN(CCc2ccccc2)CN1Cc1ccccc1	Wee1 degr inh 9.6
CC1SC(=Nc2ccccc2)N(S(=O)(=O)c2ccccc2)C1=O (stereo not drawn)	none
FC(F)(F)c1cccc(N2CCN(C(=S)NC3CCCC3)CC2)c1	Calpain2 inh 52 (no result: Pf gamet viab)
N#CC[n+]1cc(-c2ccc(Cl)cc2)n2c1CCC2	Wee1 degr inh 8.9
Cc1nc2sc(C(c3cccs3)N3CCN(C(=O)c4ccco4)CC3)c(O)n2n1 (stereo not drawn)	none (no result: Pf gamet viab)
O=C(/C=C/c1ccc([N+](=O)[O-])cc1)Nc1ncc([N+](=O)[O-])s1	Wee1 degr inh 22
O=C(Nc1ccc2c(c1)OCCO2)c1ccc(Br)o1	Wee1 degr inh 9.4 (no result: Pf gamet viab)
O=C1N(Cc2cccc(Cl)c2)C[C@@H]2C[C@@H](c3ccccn3)N3CCC[C@@]123	Wee1 degr inh 9.4
O=C1C2CCCCC2C(=O)N1c1ccc(NC2CCN(Cc3ccccc3)CC2)c([N+](=O)[O-])c1 (stereo not drawn)	Calpain2 inh 83.9
O=C1c2cccc3cccc(c23)C(=O)N1CCCN1CCN(c2ccc(F)cc2)CC1	Calpain2 inh 54
O=C(CSCc1ccccc1)N1CCN(c2ccc(F)cc2)CC1	none (no result: Pf gamet viab)
O=C(CN1CCCCC1)NCC1(c2ccccc2)CCCC1	none
CCOc1ccc(-n2c(SCC(=O)c3c(N)n(C)c(=O)n(C)c3=O)nnc2-c2cccnc2)cc1	none
COc1cccc(CN(C)CC(=O)Nc2cc3oc4ccccc4c3cc2OC)c1	Wee1 degr inh 9.9
Cc1cc(Cl)c(S(=O)(=O)Nc2cccc(O)c2)cc1OCC(N)=O	Wee1 degr inh 9.9
O=C(NC1CC1)c1sc2cc([N+](=O)[O-])ccc2c1Cl	none
CC(C)c1ccc2[nH]c(O)c(N=NC(=O)c3cccc(S(=O)(=O)Nc4cccc(Cl)c4)c3)c2c1	Wee1 degr inh 11
Cc1nc(-c2ccccc2)sc1C(=O)CSc1ccc(Cl)cc1	Calpain2 inh 63.6
N#CC(c1cccc(Cl)c1)c1ccc2c(C(F)(F)F)cc(C(F)(F)F)nc2n1 (stereo not drawn)	Calpain2 inh 63
COc1ccc(CCCc2nnc(SCC(=O)Nc3ccc(C)c(C)c3)o2)cc1	Calpain2 inh 60 (no result: Pf gamet viab)
Cc1ccc(Cl)cc1N1CCN(C(=O)Cc2cn(C)c3ccccc23)CC1	Calpain2 inh 55.1 (no result: Pf gamet viab)
Clc1ccc2nc(N3CCCCC3)sc2c1	Wee1 degr inh 11

From PubChem
